Runt-CBFb FRET: blocks binding of human RUNX1 Runt domain to CBFb; Cerulean-Runt/Venus-CBFb FRET ratio 530/480, 1 h; inhibition, % at 20 µM; hit rate 0.46% among 220,000; AID 1496; Q01196+Q13951;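 active means inhibition over about 50% at 20 µM in the single-dose screen, limit read from the data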;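 further: 0% = DMSO wells and 100% = excess unlabeled CBFb competitor control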
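System: Cerulean-labeled Runt domain protein | Quantity: 100 nM of each labeled protein | Schedule: 1 h compound exposure, room temperature | Detection: Fluorescence energy transfer, 422 nm excitation, 530/480 nm emission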
Runt-SMMHC FRET: Runt domain-CBFb-SMMHC interaction inhibition | Q01196+Q13951 | Cerulean-Runt/Venus-CBFb-SMMHC FRET ratio 530/480, 1 h | inhibition, % at 20 µM | hit rate 0.74% among 220,000 | AID 1434;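 active means mean inhibition across duplicate retests at 20 µM reaching about 50%, limit read from the data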;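 further: 0% = DMSO wells and 100% = wells with excess untagged CBFb-SMMHC; inhibitors lower the FRET ratio by blocking Runt binding to CBFb-SMMHC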
Hck-Nef inh: inhibitors of human Hck kinase activated by Nef; Recombinant Hck-YEEI plus Nef, Z-Lyte FRET kinase assay; inhibition, % at 20 µM; hit rate 0.68% among 220,000; AID 463187;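 active means Hck-Nef kinase inhibition above about 50%, limit read from the data; inactive means inhibition below that limit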;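 further: 0% = DMSO with Hck plus Nef and 100% = Hck alone without Nef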
Target sequence (P08631 whole entry, looked up): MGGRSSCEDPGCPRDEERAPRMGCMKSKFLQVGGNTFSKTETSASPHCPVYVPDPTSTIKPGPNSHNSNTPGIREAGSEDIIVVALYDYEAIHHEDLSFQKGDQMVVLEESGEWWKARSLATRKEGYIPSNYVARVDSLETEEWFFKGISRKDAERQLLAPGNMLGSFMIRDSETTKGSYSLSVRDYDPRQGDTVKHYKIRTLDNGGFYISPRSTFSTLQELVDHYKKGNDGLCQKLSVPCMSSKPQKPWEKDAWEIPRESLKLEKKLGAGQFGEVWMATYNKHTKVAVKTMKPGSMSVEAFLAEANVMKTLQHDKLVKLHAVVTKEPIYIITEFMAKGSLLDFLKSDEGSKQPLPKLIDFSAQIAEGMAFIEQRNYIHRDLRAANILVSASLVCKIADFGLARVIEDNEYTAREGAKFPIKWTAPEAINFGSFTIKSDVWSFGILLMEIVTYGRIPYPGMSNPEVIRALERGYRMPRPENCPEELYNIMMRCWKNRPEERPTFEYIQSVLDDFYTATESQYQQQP
RanGTP-Imp inh: inhibitors of RanGTP-importin-beta interaction, primary screen, biochemical, FRET, CFP-Ran, YFP-importin-beta, homogeneous; cell-free CFP-Ran/YFP-importin-beta FRET ratio; inhibition, % (no concentration beside the values); hit rate 1.1% among 300,000;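 active means more than half of the replicate wells show a fall in the fluorescence ratio signal beyond about 16%, limit read from the data, passing the limit was not always enough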;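 further: 0% = DMSO wells and 100% = Ran loaded with GDP instead of GTP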
* hit, by the source's call; ? = inconclusive; · = no result given; + = active, no number. Sampled rows, rich in hits. Any-hit rate of the full collection: about 1.8%.

SMILES | Runt-CBFb FRET | Runt-SMMHC FRET | Hck-Nef inh | RanGTP-Imp inh
CC(C)Cn1c(N)c(C(=O)COC(=O)/C=C/c2ccccc2)c(=O)n(C)c1=O | · | · | · | -0.1
COc1cc(SC)ccc1C(=O)OCC(=O)N1CCCC1 | · | · | · | -0.7
Cc1ccc(S(=O)(=O)C(C#N)c2nc3ccccc3nc2OCCO)cc1 (configuration not stated) | -2.2 | -3.0 | 4.6 | 26.3*
CN1CCc2c(sc(/N=C/c3cccs3)c2C(N)=O)C1 | 80.6* | 65.0* | 7.2 | ?
CC(=O)NS(=O)(=O)c1ccc(NS(=O)(=O)c2ccc(F)cc2)cc1 | 89.3* | 5.7 | 1.8 | -1.3
CC(=O)c1c(N2CCN(Cc3ccc4c(c3)OCO4)CC2)nc(=S)n(-c2ccccc2)c1C | 5.9 | 1.1 | 0.7 | 1.3
C=CCn1c(=N)c(S(=O)(=O)c2ccc(C)c(C)c2)cc2c(=O)n3ccccc3nc21 | · | · | · | 159.6*
COc1ccc2oc(C(=O)N3CCCc4ccccc43)c(C)c2c1 | · | · | · | 5.3
Cc1ccc(S(=O)(=O)c2cc3ccc(O)cc3oc2=O)cc1C | · | · | · | 131.8*
COc1ccccc1CNC(=O)CCNS(=O)(=O)c1cccc2nonc12 | · | · | · | -3.3
COc1ccc(OC)c(C2CC(=O)N3CN(c4ccccc4)CSC3=C2C#N)c1 (configuration not stated) | 32.9 | 62.0* | -0.2 | -6.8
CC1CCN(Cc2cc(=O)oc3cc(O)c(Cl)cc23)CC1 | · | · | · | 117.9*
COc1ccc(/C=C2/SC(=S)N(c3ccc(S(=O)(=O)Nc4nccs4)cc3)C2=O)cc1 | -9.8 | -20.9 | 59.2* | -5.6
COc1cc(/C=C(/C#N)c2nc(-c3cc4ccccc4oc3=O)cs2)cc([N+](=O)[O-])c1O | -13.6 | -28.9 | 113.8* | ·
CC(=O)c1ccc(-c2ccc(C(=O)NC3CCCCCC3)o2)cc1 | 7.4 | -0.1 | 19.1 | -0.8
CN=C(Nc1cc(C)nn1CCC#N)c1ccc(F)cc1 | -0.8 | -3.6 | -0.6 | 2.4
CCN(C(=O)c1cc2c(=O)n3cccc(C)c3nc2n1CCCOC)C1CCCCC1 | · | · | · | 6.7
COCCNC(=O)c1n[nH]c2ccccc12 | 0.1 | 1.9 | 17.2 | ?
CC1CCCN(C(=O)COC(=O)c2ccc3[nH]c4c(c3c2)CCCC4)C1 (configuration not stated) | · | · | · | 11.6
Cc1ccc(N2CC(C(=O)Nc3nnc(SCCN4CCOCC4)s3)CC2=O)cc1C (configuration not stated) | · | · | · | 0.1
COc1ccc(OC)c(N=c2oc3cc(O)ccc3cc2C(N)=O)c1 | 119.7* | 117.2* | 21.0 | 157.7*
O=C(N/N=C/c1cc(Br)ccc1OC(=O)c1ccc(Br)cc1)c1ccncc1 | · | · | · | 6.5
CC(=O)c1c(N2CCN(Cc3ccccc3)CC2)nc(=S)n(Cc2ccccc2)c1C | 74.7* | 82.4* | 1.4 | 68.3*
Cn1c(/C=C/c2ccccc2)nc2ccccc21 | -0.3 | 4.3 | 15.9 | 0.5
CCOC(=O)c1cc(-c2csc(N/N=C/c3ccccc3Cl)n2)on1 | 7.3 | 15.8 | 7.8 | 42.4*
SMILES | Runt-CBFb FRET | Runt-SMMHC FRET | Hck-Nef inh | RanGTP-Imp inh
CC(=Nc1ccc(Br)cc1)c1sc2ccccc2c1O | 9.3 | 81.2 | 8.3 | 49.1*
O=S(=O)(Nc1nc2ccccc2nc1Nc1ccc(N2CCOCC2)cc1)c1cc(Cl)ccc1Cl | 2.3 | -7.4 | -0.8 | 37.4*
COc1ccc(C(=O)CCc2ccccc2)c(O)c1 | · | · | · | -3.5
CCOC(=O)c1sc(CS(=O)(=O)c2ccc(Cl)cc2)nc1C | 1.6 | -11.1 | 15.8 | 8.1
O=S(=O)(NC1CCCCC1N1CCC(O)CC1)c1ccccc1 (configuration not stated) | · | · | · | 55.6*
COCCCn1c(=N)c(C(N)=S)cc2c(=O)n3cccc(C)c3nc21 | · | · | · | +
Cc1oc2c(CN3CCCC3)c(O)ccc2c(=O)c1Oc1ccccc1Br | 1.9 | 6.4 | 2.0 | -0.6
Cc1cc(/C=C2\SC(=S)NC2=O)c(C)n1-c1ccccc1 | 25.5 | 17.3 | 53.2* | 9.3
COc1ccc(OCC(=O)Nc2c3c(nn2-c2ccccc2)CS(=O)(=O)C3)cc1 | · | · | · | -1.3
Cc1ccc2nc3c(cc(C(N)=S)c(=N)n3CCCOC(C)C)c(=O)n2c1 | 11.1 | 41.0 | 12.8 | 187.6*
Cn1c(=O)oc2cc(S(=O)(=O)NCCC(=O)N3CCN(c4ccccc4)CC3)ccc21 | · | · | · | -1.0
CCCC1OC23CCCCC2C(C#N)(C(=N)O3)C1(C#N)C#N (configuration not stated) | 24.7 | 33.2 | 2.0 | 33.3*
Cc1cc2c(sc3c(C)ccc(C)c32)c(C)n1 | 0.1 | -5.1 | 11.4 | 3.1
O=c1nc(/C=C/c2ccc(-c3ccc(F)cc3)o2)cc(C(F)(F)F)[nH]1 | 106.1* | 80.9* | 7.3 | -75.6
